# Compounds with a hit are over-represented: about 1.3% of the library has one in this group of screens.
# sPLA2-III inh = Inhibits HGIII-sPLA2 liposome hydrolysis, primary screen; 0.56% of 370,000 active; inhibition, % at 12.2 µM; QFRET BODIPY PC-A2 liposome hydrolysis, fluorescence;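 active = inhibition above mean plus 3 SD of compounds lying within the high and low control bounds, cut at about 19% in these data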;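 note: 0% = median of test compound wells and 100% = no enzyme DMSO wells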
# Target sequence (Q9NZ20 whole entry, looked up): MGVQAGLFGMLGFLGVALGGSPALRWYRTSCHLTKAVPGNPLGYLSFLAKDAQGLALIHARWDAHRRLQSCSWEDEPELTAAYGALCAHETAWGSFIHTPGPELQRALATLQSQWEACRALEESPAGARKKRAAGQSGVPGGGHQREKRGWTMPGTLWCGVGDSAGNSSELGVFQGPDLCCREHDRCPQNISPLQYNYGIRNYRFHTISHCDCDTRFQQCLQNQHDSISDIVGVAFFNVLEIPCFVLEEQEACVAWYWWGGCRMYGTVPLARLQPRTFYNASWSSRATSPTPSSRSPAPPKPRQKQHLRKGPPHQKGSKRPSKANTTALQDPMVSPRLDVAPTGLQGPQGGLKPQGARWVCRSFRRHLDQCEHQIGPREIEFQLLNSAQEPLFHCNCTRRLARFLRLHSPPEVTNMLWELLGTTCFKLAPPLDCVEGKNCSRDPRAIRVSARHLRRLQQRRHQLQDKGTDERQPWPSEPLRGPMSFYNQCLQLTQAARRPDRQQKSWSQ
# MT1-MMP act inh = blocks activation of human MT1-MMP | P50281 | HT1080 RFP-PRO-GFP cells, GFP/RFP ratio fluorescence, overnight; percent of plate control window, DMSO zero | GFP/RFP ratio change, % at 20 µM | 0.061% of 360,000 active | AID 651647;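 active = GFP/RFP ratio change of at least 30% with cell ATP level not reduced by more than half and red fluorescence within 50% of control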
#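 Assay system: RFP-PRO-GFP reporter HT1080 cells; read-out basis: GFP/RFP fluorescence ratio; benchmarks: DMSO wells and RFP-L50D-GFP cells; doses: 20 µM single dose, 1% DMSO; schedule: overnight cell settling, then overnight compound exposure, 37 °C, 5% CO2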
# Efflux pump mplx = blocks antifungal efflux pumps in multiplex yeast assay | S. cerevisiae Candida pump triplex, Nile Red efflux | inhibition, % at 10 µM | 0.44% of 330,000 active | AID 485275;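 active = plate passing quality check with inhibition over a set limit, or well fluorescence over plate mean plus 4 SD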;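 note: Nile Red retained in pooled yeast measured as flow cytometry median fluorescence; 0% = buffer negative control and 100% = Enniatin B positive control; higher means more Nile Red kept so more efflux inhibition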
# H9c2 TAG inh = inhibitors of triacylglycerol accumulation; H9c2 cells, Nile Red lipid (TAG) fluorescence; cells loaded with 200 µM oleic acid; inhibition, % at 12.5 µM; 0.66% of 230,000 active; AID 651582;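 active = pattern-corrected inhibition of lipid staining of at least 50% with the nuclear-stain viability signal not falling by more than 50%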;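 note: 0% = DMSO wells and 100% = triacsin C control wells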
# Cmpd fluor yeast = counter-screen for efflux pump inhibitors: compound fluorescence | S. cerevisiae AD/pABC3, flow cytometry | shares compounds with Efflux pump mplx | fluorescence ratio to DMSO, % at 10 µM | 4% of 1,700 active;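 active = fluorescence ratio to DMSO above its plate's cutoff, the plate mean ratio plus 5 SD, cut at about 210% in these data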;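 note: unstained yeast with no Nile Red so the signal is compound autofluorescence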
# Mdr1 pump inh = blocks the Candida albicans Mdr1 efflux pump in yeast; shares compounds with Efflux pump mplx; S. cerevisiae AD/CaMDR1, Nile Red efflux, flow cytometry; inhibition, % at 10 µM; 1% of 1,700 active; in the data active = inhibition above about 26%;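 note: 0% = DMSO vehicle and 100% = reference inhibitor; higher means more Nile Red retained so more efflux inhibition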
# Cdr2 pump inh = inhibitors of Candida albicans Cdr2 efflux pump; Nile Red retention ratio vs DMSO, % at 10 µM; S. cerevisiae AD/CaCDR2, Nile Red retention, flow cytometry; 4% of 1,700 active; shares compounds with Efflux pump mplx; AID 588520; in the data active = Nile Red retention ratio vs DMSO above about 190%;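 note: higher ratio means more blocking of Cdr2 efflux of the dye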
# CaCdr1 efflux inh = Candida Cdr1 efflux pump inhibition; 1% of 1,700 active; inhibition, % at 10 µM; shares compounds with Efflux pump mplx; S. cerevisiae AD/CaCDR1, Nile Red efflux, flow cytometry;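 active = inhibition above the screen-wide mean plus twice its standard deviation, cut at about 32% in these data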
# * = called active by the depositor; · = no result given.
SMILES,sPLA2-III inh,MT1-MMP act inh,Efflux pump mplx,H9c2 TAG inh,Cmpd fluor yeast,Mdr1 pump inh,Cdr2 pump inh,CaCdr1 efflux inh
CCCSc1ccc([C@@H]2[C@@H]3C(=O)N(C)C(=O)[C@@H]3[C@]3(C(=O)OC)CCCN23)cc1OC,·,-7.5,-0.2,-14.3,·,·,·,·
O=C(/C=C/Nc1ccccc1C(=O)O)c1cccs1,-0.3,-8.8,0.1,·,·,·,·,·
CCN(CC)S(=O)(=O)c1cccc(C(=O)N/N=C/c2cc(OC)c(O)c(OC)c2)c1,-8.6,6.3,-0.1,10.1,·,·,·,·
CCOC(=O)c1c(NC(=O)c2ccn(CC)n2)sc2c1CCC2,-15.9,-0.7,0.4*,·,97.8,-0.1,98.1,0.0
O=CN/N=C/c1c(O)ccc2ccccc12,-1.6,-106.4,0.2,44.1,·,·,·,·
COc1cc2cc(CN(CCc3cccc(C)c3)C(=S)NCCCN(C)C)c(=O)[nH]c2cc1OC,-5.5,-2.7,0.2,40.1,·,·,·,·
CCCCC1(C(=O)OCC)CC(CSC(=N)N)OC1=O (configuration not stated),3.1,2.3,0.6*,-2.6,92.1,-0.3,104.2,0.0
O=C(COc1ccc(Br)cc1)Nc1ccc(C(=O)Nc2ccccc2C(=O)O)cc1,-3.0,4.9,1.2*,-14.9,101.8,-0.3,88.8,-0.2
CCC(Sc1nc2cc(OC)c(OC)cc2c(=O)n1CCc1ccc(OC)c(OC)c1)C(=O)NCCOC (configuration not stated),-5.4,16.0,1.3*,4.4,93.5,-0.2,107.2,-0.1
CC(/C=C1\SC(=S)N(NC(=O)c2ccncc2)C1=O)=C\c1ccccc1,-15.6,0.0,0.4,-6.8,87.6,-0.1,86.9,-0.2
CCn1ncc(Br)c1C(=O)Nc1sc2c(c1C(N)=O)CCC2,-0.8,-13.8,0.0,·,94.4,-0.2,100.1,0.2
CC(C)[C@H]1Cn2nnc(-c3ccccc3)c2Cn2c3ccccc3c(=O)n21,4.7,·,·,·,·,·,·,·
O=S(=O)(c1cccc2nonc12)N1CCN(c2ccccc2F)CC1,-2.6,0.9,1.1*,·,97.6,-0.2,100.7,-0.1
COc1ccc2nccc(/C=C/c3ccnc4ccc(OC)cc34)c2c1,1.9,8.5,0.7*,2.8,99.7,0.0,171.6,0.3
Cc1nc(SCC(=O)Nc2ccc3[nH]c(=O)[nH]c3c2)nc(C)c1C,-1.0,1.7,0.1,-7.0,·,·,·,·
O=C(CSc1nnc(Cc2cccs2)n1Cc1ccco1)Nc1cc(Cl)cc(Cl)c1,-23.1,-13.0,0.1,-6.4,114.1,-0.1,118.2,0.0
CN(C(=O)CSc1ncccn1)C1CCS(=O)(=O)C1 (configuration not stated),2.5,4.2,5.3*,9.2,112.2,-0.2,116.6,0.0
COC(=O)[C@@]12CCCCC=C1N(CCc1ccc(Cl)cc1)C(=O)[C@H]2CC(=O)NCCCCc1ccccc1,-14.8,·,·,·,·,·,·,·
COc1ccccc1C(=O)COC(=O)/C=C/c1ccccc1,-16.4,3.0,6.2*,-33.9,111.1,-0.2,99.6,0.0
Cc1occc1C(=O)N(C)CC1CCCN(CCc2ccccc2F)C1 (configuration not stated),-2.6,2.7,5.0*,·,112.7,0.0,89.3,0.1
COc1nc(N/N=C/c2ccc(-c3ccccc3[N+](=O)[O-])o2)nc(N2CCOCC2)n1,5.7,7.1,16.4*,·,135.2,0.3,91.4,0.6
OC(COCc1cccs1)CN1CCN(c2cccc(C(F)(F)F)c2)CC1 (configuration not stated),3.1,-1.0,6.8*,·,105.6,0.0,112.4,0.0
S=C(NCC1CCCO1)N1CCN(c2ccccc2)CC1 (configuration not stated),3.5,2.8,-0.3,11.6,·,·,·,·
COc1ccc(-n2ncc3c2CC(C)(C)CC3NC(=O)c2cn[nH]c2)cc1 (configuration not stated),0.8,0.0,-0.3,-9.1,97.0,-0.3,82.4,-0.3
O=C(CN1CCN(c2ncc(C(F)(F)F)cc2Cl)CC1)N1CCN(c2ncc(C(F)(F)F)cc2Cl)CC1,-3.4,-17.3,0.8*,41.7,106.7,-0.2,112.0,0.1
SMILES,sPLA2-III inh,MT1-MMP act inh,Efflux pump mplx,H9c2 TAG inh,Cmpd fluor yeast,Mdr1 pump inh,Cdr2 pump inh,CaCdr1 efflux inh
CCCc1nnc(-c2cc(OC)c(OC)c(OC)c2)o1,-0.8,3.3,1.9*,4.7,104.6,0.1,106.0,0.2
O=C(COC(=O)CNS(=O)(=O)c1ccc(Br)cc1Cl)NC1CCCC1,2.5,7.4,0.0,10.4,·,·,·,·
O=C1c2ccccc2-c2onc3ccc(NCCCn4ccnc4)c1c23,·,·,-0.1,·,·,·,·,·
CCN(CC)C(=O)c1sc(NC(=O)c2ccc(C)c([N+](=O)[O-])c2)c(C#N)c1C,4.7,6.8,0.2,-6.5,·,·,·,·
CNC(=S)N(CCc1cccc(C)c1)Cc1cc2cc(OC)c(OC)cc2[nH]c1=O,0.5,0.9,1.7*,4.0,106.2,-0.1,93.5,0.2
COc1ccc(Cn2c(=O)c3[nH]cnc3n(-c3ccccc3C)c2=O)cc1,-8.6,-4.7,0.8*,-1.3,100.2,-0.2,116.2,0.0
Cc1ccc(Nc2ccc(C(=O)NC3CCCCC3)cn2)cc1,-1.7,6.9,0.0,12.5,·,·,·,·
COc1ccc(CC(=O)O/N=C(\N)c2ccccc2)cc1OC,-0.5,1.6,0.0,·,107.9,-0.2,97.5,0.0
COc1ccc2noc3c2c1C(=O)c1ccccc1-3,-443.7,-26.1,0.9*,1.3,194.4,0.8,197.1*,0.2
O=C(COC(=O)CC1CCCC1)Nc1ccccc1[N+](=O)[O-],16.3,3.1,0.9*,3.8,88.5,-0.3,99.7,-0.1
O=c1[nH]c(C2CCN(S(=O)(=O)c3ccc4c(c3)OCCO4)CC2)nc2c1nnn2Cc1c(F)cccc1Cl,-22.9,-4.8,0.0,·,·,·,·,·
CCOc1ccc(S(=O)(=O)N2CCN(C(=O)c3ccncc3)CC2)cc1,7.6,1.1,7.4*,-2.7,88.7,-0.2,91.1,-0.2
O=c1[nH]c(C2CCN(S(=O)(=O)c3ccc4c(c3)OCCO4)CC2)nc2c1nnn2Cc1ccccc1F,-2.6,-7.3,1.0*,·,110.0,0.5,120.8,0.3
COc1ccc(/C(N)=N/OC(=O)Cc2cccs2)cc1OC,-4.7,-3.1,6.7*,·,98.6,-0.2,86.7,-0.2
CCOc1ccc(CNC(=O)Cn2nc(C)c3c(C)n(-c4ccc(C)cc4)nc3c2=O)cc1,-1.9,8.5,0.0,·,100.3,-0.1,109.4,0.1
